The source made the active and inactive calls. The rule behind the calls is not given here.
Key:
[1] = tested on: Mus musculus; assay: Analgesic activity in mouse assessed as protection against acetic acid-induced abdominal constriction dosed 1 hr before acetic acid challenge measured for 20 mins post acetic acid challenge
[2] = tested on: Mus musculus; assay: Anti-inflammatory activity in Swiss mouse model of carrageenan-induced paw edema assessed as reduction in paw swelling at 50 mg/kg, sc dosed 30 mins before carrageenan challenge measured at 1 to 4 hrs post carrageenan challenge by mercury plethysmometry; format: functional, organism-based; parameters: dose 50 mg/kg
Procedure, shortened: (§1)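 In a mouse carrageenan paw edema model, compounds were given subcutaneously as pretreatment before the carrageenan injection. Swelling of the injected paw was measured with a mercury plethysmometer at 1, 2, 3 and 4 h. Activity was expressed as reduction in swelling relative to control.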

[3] = target: T1, Prostaglandin G/H synthase 1 (Ovis aries) (UniProt P05979); assay: Inhibition of purified ovine COX1 at saturation drug level pre-treated for 1 hr before 10-acetyl-3,7-dihydroxyphenoxazin substrate addition in absence of porcine liver esterase by fluorescence assay
T1 sequence (whole entry): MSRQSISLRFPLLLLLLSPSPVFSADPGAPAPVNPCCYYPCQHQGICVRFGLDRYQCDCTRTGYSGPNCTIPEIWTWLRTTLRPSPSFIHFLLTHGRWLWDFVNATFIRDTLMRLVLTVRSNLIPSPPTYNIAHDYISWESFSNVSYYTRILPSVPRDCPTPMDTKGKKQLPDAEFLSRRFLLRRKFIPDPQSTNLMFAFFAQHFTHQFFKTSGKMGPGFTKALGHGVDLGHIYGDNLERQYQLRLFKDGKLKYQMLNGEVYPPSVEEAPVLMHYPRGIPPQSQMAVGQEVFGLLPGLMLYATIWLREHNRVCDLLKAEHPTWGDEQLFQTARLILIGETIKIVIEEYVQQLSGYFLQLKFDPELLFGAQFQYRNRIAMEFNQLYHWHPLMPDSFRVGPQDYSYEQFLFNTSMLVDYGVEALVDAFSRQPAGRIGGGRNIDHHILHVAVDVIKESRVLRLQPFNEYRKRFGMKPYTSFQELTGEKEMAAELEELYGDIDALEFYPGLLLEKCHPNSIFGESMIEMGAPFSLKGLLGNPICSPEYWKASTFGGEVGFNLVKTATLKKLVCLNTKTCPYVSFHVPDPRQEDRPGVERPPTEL
Procedure, shortened: (§2)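 COX1 (ovine) and COX2 (human recombinant) were inhibited, with compound tested both without and with porcine liver esterase added. IC50 (μM) and % inhibition at saturation were reported. COX1 was also tested at a single 160 μM concentration.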

[4] = target: T2, Liver carboxylesterase (Sus scrofa, UniProt Q29550); assay: Prodrug conversion assessed as half life for porcine liver esterase-mediated prodrug conversion measured every 4 minutes for 100 mins by UV-visible absorption spectroscopy; format: ADME; conditions: pig, isolated protein
T2 sequence (Q29550 whole entry): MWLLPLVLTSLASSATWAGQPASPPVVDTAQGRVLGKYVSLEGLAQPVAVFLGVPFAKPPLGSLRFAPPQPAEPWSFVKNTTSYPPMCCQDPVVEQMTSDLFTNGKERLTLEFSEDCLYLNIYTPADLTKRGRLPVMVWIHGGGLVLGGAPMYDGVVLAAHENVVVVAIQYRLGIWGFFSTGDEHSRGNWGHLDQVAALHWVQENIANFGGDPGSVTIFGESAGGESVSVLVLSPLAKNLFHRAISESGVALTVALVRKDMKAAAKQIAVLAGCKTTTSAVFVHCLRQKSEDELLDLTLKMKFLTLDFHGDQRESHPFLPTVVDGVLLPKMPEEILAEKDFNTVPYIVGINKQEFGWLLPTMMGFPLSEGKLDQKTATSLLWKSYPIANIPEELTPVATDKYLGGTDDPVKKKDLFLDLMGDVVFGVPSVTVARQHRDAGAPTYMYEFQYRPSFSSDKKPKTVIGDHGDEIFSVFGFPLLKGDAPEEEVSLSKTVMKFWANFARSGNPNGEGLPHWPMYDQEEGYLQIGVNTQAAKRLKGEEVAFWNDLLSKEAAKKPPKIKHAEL
Procedure, shortened: (§3)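 Compound was incubated with porcine liver esterase at pH 7.5. UV–vis absorption spectra were recorded every 4 min for 100 min after esterase addition. Pseudo-first-order rate constants (s−1) were derived, and half-lives were calculated from them.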

[5] = tested on: Mus musculus; assay: Anti-inflammatory activity in Swiss mouse model of carrageenan-induced paw edema assessed as reduction in paw swelling at 50 mg/kg, sc dosed 30 mins before carrageenan challenge measured at 2 to 4 hrs post carrageenan challenge by mercury plethysmometry; format: functional, organism-based; parameters: dose 50 mg/kg
Procedure, shortened: as §1

[6] = target: T3, Prostaglandin G/H synthase 2 (Homo sapiens, UniProt P35354); assay: Inhibition of human recombinant COX2 pre-treated for 1 hr before 10-acetyl-3,7-dihydroxyphenoxazin substrate addition in presence of porcine liver esterase by fluorescence assay
T3 sequence (P35354 whole entry): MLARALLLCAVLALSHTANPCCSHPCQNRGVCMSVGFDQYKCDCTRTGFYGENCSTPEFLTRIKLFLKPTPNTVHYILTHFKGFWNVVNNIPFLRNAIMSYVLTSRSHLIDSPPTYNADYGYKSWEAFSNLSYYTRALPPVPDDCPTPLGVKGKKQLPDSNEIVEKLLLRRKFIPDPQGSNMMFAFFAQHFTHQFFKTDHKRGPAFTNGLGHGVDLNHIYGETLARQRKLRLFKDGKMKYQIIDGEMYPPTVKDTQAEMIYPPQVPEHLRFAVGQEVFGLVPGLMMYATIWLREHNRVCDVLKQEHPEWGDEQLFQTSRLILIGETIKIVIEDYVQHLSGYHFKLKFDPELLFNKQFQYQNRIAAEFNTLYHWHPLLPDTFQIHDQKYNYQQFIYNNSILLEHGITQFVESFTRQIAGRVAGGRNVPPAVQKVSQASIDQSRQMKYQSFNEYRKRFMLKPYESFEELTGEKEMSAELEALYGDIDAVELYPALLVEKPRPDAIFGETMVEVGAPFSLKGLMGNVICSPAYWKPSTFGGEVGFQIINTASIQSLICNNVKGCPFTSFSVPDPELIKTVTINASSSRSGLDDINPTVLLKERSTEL
Procedure, shortened: as §2

[7] = target: T4, Prostaglandin G/H synthase 1 (Ovis aries, UniProt P05979); assay: Inhibition of purified ovine COX1 pre-treated for 1 hr before 10-acetyl-3,7-dihydroxyphenoxazin substrate addition in absence of porcine liver esterase by fluorescence assay
T4 sequence (P05979 whole entry): T1 sequence (whole entry)
Procedure, shortened: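 COX1 (ovine) and COX2 (human recombinant) were inhibited, with compound tested both without and with porcine liver esterase added. IC50 (μM) and % inhibition at saturation were reported.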

[8] = target: T1, Prostaglandin G/H synthase 1 (Ovis aries); assay: Inhibition of purified ovine COX1 at saturation drug level pre-treated for 1 hr before 10-acetyl-3,7-dihydroxyphenoxazin substrate addition in presence of porcine liver esterase by fluorescence assay
Procedure, shortened: as §2

[9] = target: T2, Liver carboxylesterase; assay: Prodrug conversion assessed as pseudo-first-order rate constant for porcine liver esterase-mediated prodrug conversion measured every 4 minutes for 100 mins by UV-visible absorption spectroscopy; format: ADME; conditions: pig, isolated protein
Procedure, shortened: as §3

[10] = target: T4, Prostaglandin G/H synthase 1; assay: Inhibition of purified ovine COX1 pre-treated for 1 hr before 10-acetyl-3,7-dihydroxyphenoxazin substrate addition in presence of porcine liver esterase by fluorescence assay
Procedure, shortened: as §2

[11] = tested on: Mus musculus; assay: Anti-inflammatory activity in Swiss mouse model of carrageenan-induced paw edema assessed as reduction in paw swelling at 50 mg/kg, sc dosed 30 mins before carrageenan challenge measured at 120 mins post carrageenan challenge by mercury plethysmometry; format: functional, organism-based; parameters: dose 50 mg/kg
Procedure, shortened: as §1

[12] = tested on: Mus musculus; assay: Analgesic activity in mouse assessed as protection against acetic acid-induced abdominal constriction dosed with equimolar mixture of propyphenazone 1 hr before acetic acid challenge measured for 20 mins post acetic acid challenge

| inhibition ([3]; concentration not given here) [%] | t1/2 [4] | IC50 ([6]; read-out: IC50) [µM] | IC50 ([7]; read-out: IC50) [µM] | inhibition ([8]; concentration not given here) [%] | K [9] [s⁻¹] | IC50 ([10]; read-out: IC50) [µM] | Structure (SMILES) | Activity [1] [%] | Anti-inflammatory activity [2] | inhibition [5] | also measured |
| --- | --- | --- | --- | --- | --- | --- | --- | --- | --- | --- | --- |
|  |  |  |  |  |  |  | Cc1c(C(C)C)c(=O)n(-c2ccccc2)n1C [PROPYPHENAZONE] | 45 | inactive |  |  |
| 100 |  |  |  |  |  |  | O=C(O)Cc1ccccc1Nc1c(Cl)cccc1Cl [DICLOFENAC] | 63 | Active |  |  |
| 29 | 11.5 min | 9.9 | 7.1 | 100 | 0.001 | 0.25 | CC(C)c1c(COC(=O)Cc2ccccc2Nc2c(Cl)cccc2Cl)n(C)n(-c2ccccc2)c1=O | 87 |  | Active |  |
| 100 |  |  | 0.8 |  |  |  | CC(C(=O)O)c1cccc(C(=O)c2ccccc2)c1 (stereo unspecified) [KETOPROFEN] | 66 | Active |  |  |
|  |  |  |  |  |  |  | CC(C)Cc1ccc(C(C)C(=O)O)cc1 (stereo unspecified) |  | Active |  |  |
|  | 28.8 min | 1.3 |  | 100 | 0.0004 | 4.7 | CC(C)Cc1ccc(C(C)C(=O)OCc2c(C(C)C)c(=O)n(-c3ccccc3)n2C)cc1 (stereo unspecified) | 95 |  | Active | IC50 [7]: Not Active; inhibition [3]: inactive |
| 43 | Stable |  | 24 | 43 |  | 24 | CC(C)c1c(CN(C)CCc2ccccn2)n(C)n(-c2ccccc2)c1=O | 45 | inactive |  | IC50 [6]: Not Active |
|  | Stable |  |  |  |  |  | Cc1c(NCc2c(C(C)C)c(=O)n(-c3ccccc3)n2C)c(=O)n(-c2ccccc2)n1C [BISFENAZONE] | 100 |  |  | inhibition [11]: Active; IC50 [7]: Not Active; inhibition [8]: inactive; IC50 [10]: Not Active; inhibition [3]: inactive |
| 43 | 38.5 min | 2.2 | 0.2 | 100 | 0.0003 | 0.48 | CC(C)c1c(COC(=O)C(C)c2cccc(C(=O)c3ccccc3)c2)n(C)n(-c2ccccc2)c1=O (stereo unspecified) | 73 |  | Active |  |
| 100 |  |  | 26 |  |  |  | Cc1c(N)c(=O)n(-c2ccccc2)n1C [AMPYRONE] | 45 |  |  | Activity [12]: 35% |

Reference: ChEMBL document CHEMBL3351375, “Propyphenazone-based analogues as prodrugs and selective cyclooxygenase-2 inhibitors” (ACS Med Chem Lett, 2014)
